RGS4 act: potentiators or activators of RGS4. 310,000 compounds, 0.92% hits. HEK293 M3R/inducible RGS4, carbachol calcium flux Fluo4; active compounds read low. B-score at 10 µM;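 active = B-score of the integrated calcium signal more than 4 SD below the library mean, with starting fluorescence not abnormally high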;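 note: negative B-score means reduced calcium response which marks RGS4 activation or potentiation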
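Material: Inducible-RGS4 HEK293 cells carrying M3 receptor; also added: carbachol at ECmax as muscarinic agonist stimulus; incubation: compound preincubation 20 min at room temperature before agonist; signal: Fluo4-AM (2 µM) calcium-flux fluorescence, kinetic read; measure: integrated calcium ratio converted to B score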
RGS4 inh: human RGS4 inhibition; P49798; HEK293 M3R/RGS4 inducible, Fluo-4 calcium flux; active compounds read high; triggered by carbachol at its EC20; B-score at 10 µM; 310,000 compounds, 0.45% hits;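 active = B-score, a plate-corrected calcium signal, over three deviations above library mean, with baseline fluorescence within five deviations of library mean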;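 note: RGS4 expression induced by doxycycline in cells with stable M3 receptor; B-score is computed from the integrated fluorescence ratio over baseline after carbachol; higher B-score means a larger calcium signal and so more RGS4 inhibition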
Target sequence (P49798 whole entry, looked up): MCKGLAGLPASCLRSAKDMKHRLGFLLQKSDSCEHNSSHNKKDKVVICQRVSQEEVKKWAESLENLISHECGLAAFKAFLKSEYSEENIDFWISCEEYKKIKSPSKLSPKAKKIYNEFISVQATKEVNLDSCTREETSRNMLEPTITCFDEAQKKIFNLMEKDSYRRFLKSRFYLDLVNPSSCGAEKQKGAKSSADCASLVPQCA
MrgX1 PAM: human MrgX1 positive allosteric modulation, primary screen; B-score at 10 µM; Q96LB2; 310,000 compounds, 0.63% hits; MrgX1-HEK293, Fluo-4 calcium flux, FDSS; active compounds read high;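 active = plate-corrected calcium response at least 3 library SD above typical, normal starting fluorescence, not activating the receptor alone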;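 note: compound read alongside a low EC10 to EC30 dose of BAM8-22 agonist; peak minus trough fluorescence over baseline measured at the second addition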
Target sequence (Q96LB2 whole entry, looked up): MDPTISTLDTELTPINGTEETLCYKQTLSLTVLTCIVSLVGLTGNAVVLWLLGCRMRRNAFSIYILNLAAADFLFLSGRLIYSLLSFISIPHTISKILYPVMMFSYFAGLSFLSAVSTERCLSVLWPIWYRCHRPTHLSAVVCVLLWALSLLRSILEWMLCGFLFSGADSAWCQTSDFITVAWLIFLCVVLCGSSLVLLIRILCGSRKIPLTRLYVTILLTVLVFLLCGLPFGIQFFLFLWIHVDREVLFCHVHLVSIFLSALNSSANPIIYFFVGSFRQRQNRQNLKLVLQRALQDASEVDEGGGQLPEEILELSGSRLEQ
MrgX1 antagonist: blocks BAM8-22 activation of human MrgX1 receptor; MRGX1-HEK293 calcium flux, Fluo-4, BAM8-22 antagonism; active compounds read low; 310,000 compounds, 1.3% hits; B-score at 10 µM;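 active = calcium-response B-score plate-corrected more than 3 library SD below zero, starting fluorescence within 5 deviations, no agonist response on first addition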;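 note: peak minus trough fluorescence over baseline after final BAM8-22 challenge near maximal dose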
MrgX1 ag: human MrgX1 receptor agonism, primary screen. Q96LB2. MrgX1-HEK293 cells, Fluo-4 calcium fluorescence, agonist mode; active compounds read high. B-score at 10 µM. 310,000 compounds, 0.44% hits;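 active = calcium response B-score plate-corrected fluorescence ratio at least 3 library SD, with starting fluorescence B-score inside 5 SD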
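times = overnight plating, then 30 min 37 °C plus 30 min room-temperature dye loading | assay system = stable human MrgX1 HEK293 cell line | input = fifteen thousand cells per well | signal = kinetic calcium dye fluorescence, Fluo-4 NW | dosing = compound delivered in addition one of three | read-out = B-scored fluorescence response ratio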
RGS4 inh valid: RGS4 inhibitor validation | calcium response, % at 10 µM | shares compounds with RGS4 inh | 1,700 compounds, 65% hits | HEK293 M3R/RGS4, carbachol calcium Fluo-4 fluorescence; carbachol added at its EC20; 0 = buffer wells, 100 = carbachol control;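 active = duplicate-averaged calcium response above the buffer-only control mean plus 5 SD of those controls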;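 note: integrated fluorescence ratio F max minus min over baseline F0; higher response in RGS4-induced cells means RGS4 inhibition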
RGS4 uninduced: checks RGS4 inhibitor effects in non-induced HEK293 M3R cells; shares compounds with RGS4 inh; carbachol calcium Fluo-4; submaximal (EC20) carbachol stimulus; buffer wells 0%, carbachol control wells 100%; activity (percent), % at 10 µM; 1,900 compounds, 20% hits; AID 493000; call rule not given here;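 note: RGS4 induction absent so cells express M3R without RGS4; higher means more calcium signal and flags a non-specific hit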
M3R basal Ca ctr: second counter-screen for RGS4 inhibitors: non-induced cells without carbachol. shares compounds with RGS4 inh. HEK293 M3R/RGS4 non-induced, Fluo-4 calcium, no carbachol; normalised: buffer wells 0%, carbachol wells 100%. calcium response (agonist-mode artifact), % at 10 µM. 1,900 compounds, 22% hits. AID 493001;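 active = duplicate-averaged calcium rise in uninduced cells above buffer wells' mean plus 5 SD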
Each line names hits and unclear results; the compound was inactive in the other large screens (follow-up assays come after a bar, where shown). This is a sample that favours compounds with a hit; in the whole collection about 3.5% have one here.

Cc1ccc(CN2CCN(Cc3ccccc3)C(CCO)C2)s1 (stereo unspecified)	none
CCOP(=O)(OCC)/C(C#N)=C/c1ccc([N+](=O)[O-])cc1	RGS4 inh 7.36 | RGS4 inh valid 13.5% | RGS4 uninduced inactive | M3R basal Ca ctr inactive
Brc1cc2c(cc1CSc1ncccn1)OCO2	none
O=C1CN(C(=O)c2ccc(Cl)c([N+](=O)[O-])c2)c2ccccc2N1	none
COC(=O)c1c(C)cc(O)c(C=O)c1O	RGS4 inh 5.2 | RGS4 inh valid 26% | RGS4 uninduced inactive | M3R basal Ca ctr inactive
CC(=O)N(C1CC(C)C(C#N)(C#N)C1(C#N)C#N)N(C)C (stereo unspecified)	RGS4 inh 28 | RGS4 inh valid 62% | RGS4 uninduced inactive | M3R basal Ca ctr 9.0%
CCOCCCNC(=S)N(CCCN(C)C)Cc1cc2cc3c(cc2[nH]c1=O)OCCO3	none
CC1(C)CC(NC(=O)c2coc(=O)c(Br)c2)CC(C)(C)N1	RGS4 inh 4.66 | RGS4 inh valid 17.0% | RGS4 uninduced inactive | M3R basal Ca ctr inactive
CSc1nc(-c2ccc(Cl)cc2)nn1C(=O)c1ccco1	RGS4 inh 5.6 | RGS4 inh valid inactive | RGS4 uninduced inactive | M3R basal Ca ctr inactive
COc1ccc(C(=O)Nc2ccccc2[N+](=O)[O-])cc1S(=O)(=O)N1CCOCC1	none
CCn1c(SCC(=O)NC2CC2)nnc1-c1cccc(OC)c1	none
N#Cc1ccc(C2=NC(C(F)(F)F)(C(F)(F)F)c3c(n(Cc4ccco4)c(=O)[nH]c3=O)N2)cc1	RGS4 inh 6.1, MrgX1 ag 37 | RGS4 inh valid 13% | RGS4 uninduced inactive | M3R basal Ca ctr 16%
Cc1[nH]c2ccccc2c1/C=N/Nc1nc(N2CCCCC2)nc(N2CCCCC2)n1	RGS4 inh 11 | RGS4 inh valid 38% | RGS4 uninduced 63% | M3R basal Ca ctr inactive
O=C(CN1C(=O)C2C3CC(C(Br)C3Br)C2C1=O)N1CCOCC1 (stereo unspecified)	none
CCOc1ccccc1N1CC(C(=O)Nc2ccccc2CC)CC1=O (stereo unspecified)	none
C=CCn1c(N)cc(=O)nc1SC(CC)C(=O)Nc1ccc(C(C)=O)cc1 (stereo unspecified)	none
CC(C)CC(OC(=O)c1nsc(Cl)c1Cl)C(=O)NC1CCCC1 (stereo unspecified)	none
O=[N+]([O-])c1c(Nc2ccccn2)cc(Cl)c2nonc12	RGS4 inh 10, MrgX1 antagonist -4.7 | RGS4 inh valid 54% | RGS4 uninduced inactive | M3R basal Ca ctr 8.0%
O=C(c1ccc(C#CC2(O)CCCCC2)cc1)N1CCN(C(c2ccccc2)c2ccccc2)CC1	none
COc1cccc(/C=C/c2[nH]c(=O)[nH]c(=O)c2[N+](=O)[O-])c1O	RGS4 inh 5.3 | RGS4 inh valid 17% | RGS4 uninduced inactive | M3R basal Ca ctr inactive
C#CCOCCOCCOCCNc1nc(N2CCN(C(=O)CCCCCCCCCCNC(=O)Cn3cc(C[C@@H](C)O)nn3)CC2)nc(N2CCN(C(=O)CCCCCCCCCCNC(=O)[C@@H]([C@H](C)O)n3cc(C)nn3)CC2)n1	none (no result: RGS4 act, RGS4 inh)
O=C(C[n+]1cc(-c2ccccc2)n2c1CCC2)N1c2ccccc2Sc2ccccc21	none
CC1(C)COC(/C=C/c2ccc([N+](=O)[O-])cc2)=N1	RGS4 inh 5.68 | RGS4 inh valid 8.0% | RGS4 uninduced 29.0% | M3R basal Ca ctr inactive
O=C(COC(=O)C(O)c1ccccc1)NC12CC3CC(CC(C3)C1)C2 (stereo unspecified)	none
